PAFAH1B3 FP inh – blocks human PAF acetylhydrolase 1B catalytic subunit 3 | Q15102 | inhibition, % at 3.39 µM | recombinant PAFAH1B3, FP-rhodamine probe, fluorescence polarization | 0.28% of 340,000 active;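 active = inhibition above the screen-wide average of all tested compounds plus 3 SD, cut at about 25% in these data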
Target sequence (Q15102 whole entry, looked up): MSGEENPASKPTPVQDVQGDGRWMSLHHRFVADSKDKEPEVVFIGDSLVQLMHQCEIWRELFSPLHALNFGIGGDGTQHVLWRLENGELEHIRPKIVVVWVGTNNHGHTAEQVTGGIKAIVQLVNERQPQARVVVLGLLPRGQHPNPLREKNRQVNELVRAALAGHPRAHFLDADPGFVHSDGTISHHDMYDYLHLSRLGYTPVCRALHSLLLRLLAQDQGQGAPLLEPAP
pPAFAH inh – inhibitors of human plasma PAF acetylhydrolase (pPAFAH); 1.5% of 330,000 active; recombinant pPAFAH, FP-rhodamine probe fluorescence polarization; AID 463082; inhibition, % at 3.39 µM; Q13093;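 active = inhibition above the mean inhibition across the screen plus 3 SD, cut at about 25% in these data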;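 note: inhibitors block binding of the rhodamine activity-based probe so polarization drops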
VIM-2 inh – inhibitors of Pseudomonas aeruginosa VIM-2 metallo-beta-lactamase | 0.89% of 290,000 active | inhibition, % at 5.6 µM | purified VIM-2, nitrocefin hydrolysis, epi-absorbance fluorescence | AID 1527;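 active = inhibition above the mean of all tested compounds plus 3 SD, cutoff set per screening run, cut at about 7.5% in these data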;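 note: red hydrolysis product quenches plate fluorescence so inhibitors raise well fluorescence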
PAFAH2 FP inh – inhibitors of human PAFAH2. Q99487. inhibition, % at 3.39 µM. 0.99% of 340,000 active. AID 492956. recombinant PAFAH2, FP-rhodamine activity probe, fluorescence polarization;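 active = inhibition above the mean over all tested compounds plus 3 SD, cut at about 30% in these data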;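 note: inhibitors block probe labeling of enzyme so polarization drops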
IMP-1 inh – inhibitors of Pseudomonas aeruginosa IMP-1 metallo-beta-lactamase; purified IMP-1, nitrocefin hydrolysis, epi-absorbance fluorescence; inhibition, % at 5.6 µM; 0.45% of 290,000 active;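 active = inhibition above the mean plus 3 SD of all compounds in the same screening run, cut at about 4.5% in these data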
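Assay system: purified IMP-1; Quantity: IMP-1 0.2 nM before substrate addition; Medium: HEPES buffer pH 7.1 with ZnSO4 and Brij 35; Incubation: 15 min enzyme–compound preincubation, then 25 min nitrocefin reaction, 25 °C; Signal: fluorescence quenching readout, ex 480/em 530 nm; Controls: DMSO with and without IMP-1; Repeats: singlicate testing.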
PAFAH1B2 FP inh – PAFAH1B2 (human) inhibition | P68402 | recombinant PAFAH1B2, FP-rhodamine activity probe, fluorescence polarization | inhibition, % at 3.39 µM | 1.2% of 340,000 active;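 active = inhibition above the mean of all tested compounds plus 3 SD, cut at about 24% in these data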
Target sequence (P68402 whole entry, looked up): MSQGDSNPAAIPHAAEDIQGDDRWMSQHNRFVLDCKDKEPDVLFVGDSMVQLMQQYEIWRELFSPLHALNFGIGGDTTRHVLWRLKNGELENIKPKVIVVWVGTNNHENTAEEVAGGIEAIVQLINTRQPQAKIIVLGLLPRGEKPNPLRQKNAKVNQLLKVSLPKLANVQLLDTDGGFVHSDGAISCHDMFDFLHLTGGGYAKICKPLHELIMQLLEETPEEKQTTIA
PAFAH2 FP conf – confirmation of human PAFAH2 inhibitors. AID 493030. recombinant PAFAH2, FP-rhodamine activity probe, fluorescence polarization. inhibition, % at 3.39 µM. shares compounds with PAFAH2 FP inh. 65% of 2,300 active;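 active = mean inhibition over three repeats above a set limit taken from the earlier primary screen, cut at about 30% in these data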;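 note: inhibitor blocks binding of rhodamine activity probe so polarization falls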
Numbers stand for hits; – = inactive; · = not tested or not shown. An excerpt weighted towards active compounds, which were near 3.6% of everything screened.

SMILES | PAFAH1B3 FP inh | pPAFAH inh | VIM-2 inh | PAFAH2 FP inh | IMP-1 inh | PAFAH1B2 FP inh | PAFAH2 FP conf
O=C(COC(=O)c1c(F)cccc1Cl)NCC1CCCCC1 | – | – | · | 60.2 | · | – | 43.3
CN(Cc1ccsc1)C(=O)CCc1nnc(CCCc2ccccc2)o1 | – | – | – | – | – | – | ·
CN1CCCN(C(=O)c2ccc(Cl)cc2)CC1 | – | – | – | – | – | – | ·
N#CC(C#N)=C1SC(=Nc2ccccc2)C(=Nc2ccccc2)N1c1ccccc1 | – | · | · | – | · | – | ·
NC(=O)Nc1ccc(C(=O)OCC(=O)c2c[nH]c3ccccc23)cc1 | – | – | · | 36 | · | – | –
Cc1nc2ccc(C(=O)OCc3nnc(-c4ccccc4)o3)cc2nc1C | – | · | – | 35 | – | – | –
CCCCCn1c(=S)[nH]c2cc(C(=O)N3CCCC3)ccc2c1=O | – | – | – | – | – | – | ·
COC(=O)C(C)Sc1ncnc2c1c(-c1ccccc1)cn2-c1ccc(OC)cc1 (configuration not stated) | – | – | – | – | – | – | ·
CC(=O)Nc1ccc(S(=O)(=O)N2CCC(C(N)=O)(N3CCCCC3)CC2)cc1 | – | – | – | – | – | – | ·
Nc1ccc(C(=O)OCc2nc3cc4ccccc4cc3[nH]2)cc1 | – | – | – | 85 | – | – | 83
Cc1ccc(S(=O)(=O)N(C)C)cc1NC(=O)COC(=O)/C=C/c1ccc2c(c1)OCO2 | – | – | – | 57 | – | – | 47
Oc1c(CN2CCc3ccccc3C2)cc(Cl)c2cccnc12 | – | – | – | – | – | – | ·
COc1ccc(C2CC(c3ccccc3)=NN2C(=O)COC(=O)c2cc(S(=O)(=O)N3CCOCC3)ccc2F)cc1 (configuration not stated) | – | – | – | 48 | – | – | 51
C(=N\C(/N=C/c1ccco1)c1ccco1)/c1ccco1 | – | – | – | – | – | – | ·
COc1ccccc1C(=O)NCC(=O)N/N=C(\C)Cc1ccccc1 | – | – | – | – | – | – | ·
NC(=N\N=CCc1ccccc1)/C(N)=N/N=CCc1ccccc1 | – | · | · | – | · | – | ·
COc1ccc(S(=O)(=O)N2CCOCC2)cc1NC(=O)CN1CCCc2ccccc21 | – | – | · | 66 | · | – | 56
COc1ccccc1CNC(=O)[C@H](C)NC(=O)C1CCN(C(=O)[C@@H]2CCCN2C(=O)OC(C)(C)C)CC1 | – | – | – | – | – | – | ·
O=C(O)/C=C/C(=O)NCCNc1ncc(C(F)(F)F)cc1Cl | – | – | – | 54 | – | – | 38
Cc1ccc(/C=C2\SC(=S)N(C3CCS(=O)(=O)C3)C2=O)o1 (configuration not stated) | – | – | – | – | – | – | ·
CCOc1ccc(NC(=O)COC(=O)c2ccc3c(c2)OCO3)cc1 | – | – | · | 64 | · | – | 62
O=C(COC(=O)/C=C/c1ccc(OC(F)F)cc1)Nc1cccc(S(=O)(=O)N2CCOCC2)c1 | – | – | · | 53 | · | – | 40
O=C1/C(=C/c2ccco2)SC(=S)N1c1cccnc1 | – | · | – | 32 | – | – | –
CC1CCN(C(=O)C(C)NCc2ccc(F)cc2)CC1 (configuration not stated) | – | – | – | – | – | – | ·
COc1ccc(S(=O)(=O)N2CCOCC2)cc1NC(=O)Cc1c(Cl)cccc1Cl | – | – | – | 49 | – | – | 45
SMILES | PAFAH1B3 FP inh | pPAFAH inh | VIM-2 inh | PAFAH2 FP inh | IMP-1 inh | PAFAH1B2 FP inh | PAFAH2 FP conf
O=C(/C=C/c1ccc(F)cc1)c1cc(Br)ccc1O | – | – | – | – | – | – | ·
Cc1nc2nc(C)n(CCN3CCOCC3)c(=O)c2c(-c2cccc([N+](=O)[O-])c2)c1C(=O)CCCCCCCCCCN1CCC(c2ccccc2)(c2ccccc2)CC1 | – | · | · | – | · | – | ·
COc1ccc(OC)c(/C=C/C(=O)N(C)CC(=O)Nc2ccc(N3CCOCC3)cc2)c1 | – | – | · | – | · | – | ·
CC(C)(C)C(=O)OC/C(N)=N/OC(=O)c1ccccc1 | – | – | – | 44 | – | – | 71
O=C1C=CC(=O)C(CNc2ccc(C(=O)OCc3ccccc3)cc2)=C1 | – | · | · | 59 | · | – | 37
O=C(CCCc1ccccc1)Nc1nccs1 | – | – | · | – | · | – | ·
Cc1cc(C(=O)OCC(=O)NC2(C#N)CCCCC2)c(C)o1 | – | – | · | 75 | · | – | 75
CC(C)C(NC(=O)c1ccc(F)cc1)C(=O)N1CCN(C(=O)c2ccco2)CC1 (configuration not stated) | – | – | · | – | · | – | ·
Cc1ccc(C(=O)OCC(=O)NC(C)C)cc1S(=O)(=O)N1CCOCC1 | – | – | – | 32 | – | – | –
O=C(OCC(=O)N1CCc2ccccc21)c1ccccc1F | – | – | – | 57 | – | – | 53
O=C(COC(=O)c1ccc2[nH]c3c(c2c1)CCCC3)Nc1ccccc1Cl | – | – | – | 32 | – | – | –
COc1ccc(C2OC(=O)c3ccccc3S2)cc1 (configuration not stated) | – | – | – | 86 | – | – | 78
O=C(c1ccccc1)c1ccc(O)c(O)c1O | – | · | · | 38.3 | · | – | 42.3
CC(=O)N1CCN(c2ccccc2NC(=O)c2ccco2)CC1 | – | – | – | – | – | – | ·
Cc1ccc(S(=O)(=O)N(C)C)cc1NC(=O)CSc1nncs1 | – | – | · | – | · | – | ·
Cc1ccc(CSc2nccc(-c3c(C)nc4ccccn34)n2)cc1 | · | – | – | · | – | · | ·
N#C/C(=C\c1ccc(O)c(O)c1)C(=O)N1CCc2ccccc21 | – | – | · | 49 | · | – | 33
Cc1cc(C)n(-c2ccc(C(=O)OCC(=O)Nc3cc(S(C)(=O)=O)ccc3Cl)cc2)n1 | – | – | · | 36 | · | – | –
O=C(COC(=O)c1ccc(O)cc1)NCC1COc2ccccc2O1 (configuration not stated) | – | – | · | 32 | · | – | –
Cc1ccc(C(=O)OCC(=O)N2CCCc3ccccc32)cc1C | – | · | · | – | · | – | ·
Cc1nn(-c2ccccc2)c(Cl)c1/C=N/Nc1ccc(Cl)c(C(=O)O)c1 | – | – | – | – | – | – | ·
O=C(COC(=O)c1ccccc1C(=O)c1ccccc1)NCCc1ccc(Cl)cc1Cl | – | – | – | 70.9 | – | – | 58.0
CN1CCC(N(C)C(=O)c2cc(-c3ccc(F)cc3)nc3ccccc23)CC1 | – | – | · | – | · | – | ·
O=C(COC(=O)c1ccco1)Nc1ccccc1[N+](=O)[O-] | – | – | – | 41 | – | – | –
O=C(COC(=O)c1ccc2c(c1)OCO2)Nc1cccc(F)c1 | – | – | · | 81 | · | – | 84
O=c1c2c(nc3cc(-c4ccccc4Cl)[nH]n13)CCS2 | – | – | – | – | – | – | ·
Fc1cccc(CNc2ncnc3cc(Cl)ccc23)c1F | – | – | – | – | – | – | ·
Cc1ccc(CNS(=O)(=O)c2ccc3c(c2)NC(=O)C(C)S3)cc1 (configuration not stated) | – | – | – | – | – | – | ·
